In ChEMBL document CHEMBL1212846, “Synthesis and in vivo evaluation of [11C]tariquidar, a positron emission tomography radiotracer based on a third-generation P-glycoprotein inhibitor” (Bioorg Med Chem, 2010):
Blank lines part the entries; values can stand above or below the molecule they belong to. Active and inactive are the calls of the source. The rule behind the calls is not given here.

Legend:
[1] = test system: Brain; experiment: Drug uptake in rat brain after 25 mins; assay type: ADME, tissue-based; conditions: in vivo
Method in brief: (§1)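 Naïve rats under isoflurane anaesthesia (1.5–2% maintenance), warmed to about 38 °C, with femoral artery and vein catheters. Baseline dynamic PET, whole-brain TACs expressed as SUV. Arterial blood sampled frequently and gamma-counted.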

[2] = test system: Brain; experiment: Drug uptake in rat brain at 15 mg/kg, iv after 60 mins post-radiotracer administration; assay type: ADME, organism-based; set-up: dose 15 mg/kg, route intravenous; conditions: in vivo, 1 h
[3] = test system: Brain; experiment: Drug uptake in rat brain at 5 mg/kg, iv after 60 mins post-radiotracer administration; assay type: ADME, organism-based; set-up: dose 5 mg/kg, route intravenous; conditions: in vivo, 1 h
[4] = molecular target: T1, Broad substrate specificity ATP-binding cassette transporter ABCG2 (Homo sapiens, UniProt Q9UNQ0); experiment: Inhibition of BCRP
T1 sequence (Q9UNQ0 whole entry): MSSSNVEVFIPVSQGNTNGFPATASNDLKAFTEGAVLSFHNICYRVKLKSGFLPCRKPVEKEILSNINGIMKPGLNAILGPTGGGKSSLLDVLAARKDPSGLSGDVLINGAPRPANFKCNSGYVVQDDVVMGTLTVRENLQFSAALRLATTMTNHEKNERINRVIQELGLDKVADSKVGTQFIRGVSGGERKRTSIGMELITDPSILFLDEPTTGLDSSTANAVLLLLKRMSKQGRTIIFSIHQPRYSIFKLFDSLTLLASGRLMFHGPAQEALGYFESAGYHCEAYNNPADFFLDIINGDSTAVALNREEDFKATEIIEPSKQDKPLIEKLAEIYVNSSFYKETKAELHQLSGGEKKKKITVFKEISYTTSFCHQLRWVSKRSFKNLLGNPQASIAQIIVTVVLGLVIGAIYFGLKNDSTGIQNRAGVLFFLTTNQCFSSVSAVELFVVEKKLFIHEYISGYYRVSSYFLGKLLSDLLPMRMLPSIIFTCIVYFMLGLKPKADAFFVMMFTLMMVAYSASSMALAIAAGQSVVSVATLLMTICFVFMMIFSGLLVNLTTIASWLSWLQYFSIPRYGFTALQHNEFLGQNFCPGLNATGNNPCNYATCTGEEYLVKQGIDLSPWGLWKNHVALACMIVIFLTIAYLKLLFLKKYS

[5] = test system: Brain; experiment: Biodistribution in mouse brain; assay type: ADME, organism-based; conditions: in vivo
Method in brief: (§2)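 Mice (wild-type, Mdr1a/b(−/−), Bcrp1(−/−), Mdr1a/b(−/−)Bcrp1(−/−); n = 3 per type) under isoflurane anaesthesia, warmed to about 38 °C. Whole-brain SUV taken at 25 min. Brain-to-blood ratio = individual brain SUV ÷ mean whole-blood SUV from separate groups, with blood drawn retro-orbitally at 25 min and gamma-counted.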

[6] = Inhibition of MRP
[7] = test system: Brain; experiment: Decrease in binding in BCRP1 deficient FVB mouse brain; conditions: in vitro
[8] = Ratio of drug level from brain to blood in MDR1a/b and BCRP1 deficient FVB mouse; assay type: ADME, tissue-based; method in brief: as §2
[9] = Ratio of drug level from brain to blood in BCRP1 deficient FVB mouse; assay type: ADME, tissue-based; conditions: brain and blood
Method in brief: (§3)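 Single 60-min dynamic PET scan, whole brain outlined, SUV read at 25 min. Venous blood drawn retro-orbitally at 25 min in separate groups, gamma-counted and decay-corrected. Brain SUV of each animal divided by mean blood SUV of that group.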

[10] = test system: Brain; experiment: Drug uptake in rat brain after 0.5 to 1.3 mins; assay type: ADME, tissue-based; conditions: in vivo; method in brief: as §1
[11] = Ratio of drug level from brain to blood in wild type FVB mouse; assay type: ADME, tissue-based; conditions: brain and blood; method in brief: as §3
[12] = Ratio of drug level from brain to blood in MDR1a/b deficient FVB mouse; assay type: ADME, tissue-based; conditions: brain and blood; method in brief: as §2
[13] = test system: Brain; experiment: Decrease in binding in MDR1a/b and BCRP1 deficient FVB mouse brain; conditions: in vitro
[14] = test system: Brain; experiment: Decrease in binding in MDR1a/b deficient FVB mouse brain; conditions: in vitro

SUV [1]: 0.19 | SUV [2]: 0.43 | SUV [3]: 0.71
Compound: COc1cc2c(cc1OC)CN(CCc1ccc(NC(=O)c3cccc4c(=O)c5cccc(OC)c5[nH]c34)cc1)CC2 [ELACRIDAR]

inhibition (INH) [4]: Active | Activity [5]: 24% | inhibition [6]: Active
Compound: COc1cc2c(cc1OC)CN(CCc1ccc(NC(=O)c3cc(OC)c(OC)cc3NC(=O)c3cnc4ccccc4c3)cc1)CC2 [TARIQUIDAR]

% decrease in binding [7]: 41% | Kp [8]: 14.5 | Kp [9]: 1.8 | SUV [10]: 0.71 | Kp [11]: 1 | Kp [12]: 3.4 | % decrease in binding [13]: 46% | % decrease in binding [14]: 49%
Compound: COc1cc2c(cc1OC)CN(CCc1ccc(NC(=O)c3cc(O[11CH3])c(OC)cc3NC(=O)c3cnc4ccccc4c3)cc1)CC2 [[11C]TARIQUIDAR]
